For one molecule, Stability and Kd results are on record in ChEMBL document CHEMBL1155379, “Effect of 3'-end capping of aptamer with various 2',4'-bridged nucleotides: Enzymatic post-modification toward a practical use of polyclonal aptamers” (Bioorg Med Chem Lett, 2010).

The nature of data set [1]: Chemical stability in presence of snake venom phosphodiesterase 1 assessed as oligonucleotide degradation after 120 mins by PAGE. Conditions: 2 h. Format: physicochemical.
Another data set deals with Prothrombin (Homo sapiens, UniProt P00734). Description: Binding affinity to human thrombin after 30 mins by non-equilibrium capillary electrophoresis. Summed up: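 Capillary electrophoresis of aptamer–thrombin mixtures: aptamer 1 nM with thrombin 4 nM in 20 mM Tris-HCl (1 mM MgCl2) pH 7.4 sample buffer; running buffer 100 mM sodium borate pH 8.35; separation +12 kV, injection 0.5 psi × 7.8 s. Kd derived from binding saturation curves over varied thrombin concentrations.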

Broadly, the Kd is the equilibrium constant for the complex coming apart. A high value points to a looser complex. For the molecule `C=C1NC(=O)C(C)=CN1[C@H]1C[C@H](OP(=O)(O)OC[C@H]2O[C@@H](n3cnc4c(=O)[nH]c(N)nc43)[C@H](O)[C@@H]2OP(=O)(O)OC[C@H]2O[C@@H](n3cnc4c(N)ncnc43)[C@H](O)[C@@H]2OP(=O)(O)OC[C@H]2O[C@@H](n3ccc(N)nc3=O)[C@H](O)[C@@H]2OP(=O)(O)OC[C@H]2O[C@@H](n3cc(C)c(=O)[nH]c3=O)C[C@@H]2OP(=O)(O)OC[C@@]23CO[C@@H]([C@H](n4cc(C)c(=O)[nH]c4=O)O2)[C@@H]3O)[C@@H](COP(=O)(O)O[C@H]2[C@@H](O)[C@H](n3cnc4c(=O)[nH]c(N)nc43)O[C@@H]2COP(=O)(O)O[C@H]2[C@@H](O)[C@H](n3cnc4c(=O)[nH]c(N)nc43)O[C@@H]2COP(=O)(O)O[C@H]2[C@@H](O)[C@H](n3cnc4c(=O)[nH]c(N)nc43)O[C@@H]2COP(=O)(O)O[C@H]2[C@@H](O)[C@H](n3cnc4c(=O)[nH]c(N)nc43)O[C@@H]2COP(=O)(O)O[C@H]2C[C@H](n3cc(C)c(=O)[nH]c3=O)O[C@@H]2COP(=O)(O)O[C@H]2C[C@H](n3cc(C)c(=O)[nH]c3=O)O[C@@H]2COP(=O)(O)O[C@H]2[C@@H](O)[C@H](n3cnc4c(=O)[nH]c(N)nc43)O[C@@H]2COP(=O)(O)O[C@H]2[C@@H](O)[C@H](n3cnc4c(=O)[nH]c(N)nc43)O[C@@H]2COP(=O)(O)O[C@H]2[C@@H](O)[C@H](n3cnc4c(N)ncnc43)O[C@@H]2COP(=O)(O)O[C@H]2[C@@H](O)[C@H](n3ccc(N)nc3=O)O[C@@H]2COP(=O)(O)O[C@H]2[C@@H](O)[C@H](n3cnc4c(=O)[nH]c(N)nc43)O[C@@H]2COP(=O)(O)O[C@H]2[C@@H](O)[C@H](n3cnc4c(=O)[nH]c(N)nc43)O[C@@H]2COP(=O)(O)O[C@H]2[C@@H](O)[C@H](n3cnc4c(=O)[nH]c(N)nc43)O[C@@H]2COP(=O)(O)O[C@H]2[C@@H](O)[C@H](n3cnc4c(N)ncnc43)O[C@@H]2COP(=O)(O)O[C@H]2C[C@H](n3cc(C)c(=O)[nH]c3=O)O[C@@H]2COP(=O)(O)O[C@H]2[C@@H](O)[C@H](n3cnc4c(=O)[nH]c(N)nc43)O[C@@H]2COP(=O)(O)O[C@H]2[C@@H](O)[C@H](n3cnc4c(=O)[nH]c(N)nc43)O[C@@H]2COP(=O)(O)O[C@H]2C[C@H](n3cc(C)c(=O)[nH]c3=O)O[C@@H]2COP(=O)(O)O[C@H]2[C@@H](O)[C@H](n3cnc4c(=O)[nH]c(N)nc43)O[C@@H]2COP(=O)(O)O[C@H]2[C@@H](O)[C@H](n3ccc(N)nc3=O)O[C@@H]2COP(=O)(O)O[C@H]2[C@@H](O)[C@H](n3ccc(N)nc3=O)O[C@@H]2COP(=O)(O)O[C@H]2C[C@H](n3cc(C)c(=O)[nH]c3=O)O[C@@H]2COP(=O)(O)O[C@H]2[C@@H](O)[C@H](n3cnc4c(=O)[nH]c(N)nc43)O[C@@H]2COP(=O)(O)O[C@H]2[C@@H](O)[C@H](n3cnc4c(N)ncnc43)O[C@@H]2COc2ccc3c(c2)Oc2cc(O)ccc2C32OC(=O)c3ccccc32)O1` (some centres not stated), in data set [1], the Stability entry is listed as “Stable”. At Prothrombin, this molecule showed a Kd of 180 pM.
